In ChEMBL document CHEMBL1142034, “Inhibitors of HCV NS5B polymerase: synthesis and structure-activity relationships of N-1-heteroalkyl-4-hydroxyquinolon-3-yl-benzothiadiazines” (Bioorg Med Chem Lett, 2005):

What was measured:
[1] = biological target: T1, RNA-directed RNA polymerase (Hepacivirus hominis, UniProt O39930); assay: Inhibitory concentration against RNA dependent RNA polymerase Nonstructural protein 5B of genotype 1b Hepatitis C virus
Method in brief: (§1)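 A biochemical assay on NS5B polymerase enzyme gave the IC50 values, run separately for genotype 1a and 1b.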

[2] = biological target: T1, RNA-directed RNA polymerase; assay: Inhibitory concentration against RNA dependent RNA polymerase Nonstructural protein 5B of genotype 1a Hepatitis C virus; method in brief: as §1
[3] = biological target: T1, RNA-directed RNA polymerase; assay: Effective concentration against RNA dependent RNA polymerase Nonstructural protein 5B of genotype 1b Hepatitis C virus
Method in brief: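 Activity measured in an HCV replicon assay, with EC50 values derived from it.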

T1 sequence (O39930 whole entry): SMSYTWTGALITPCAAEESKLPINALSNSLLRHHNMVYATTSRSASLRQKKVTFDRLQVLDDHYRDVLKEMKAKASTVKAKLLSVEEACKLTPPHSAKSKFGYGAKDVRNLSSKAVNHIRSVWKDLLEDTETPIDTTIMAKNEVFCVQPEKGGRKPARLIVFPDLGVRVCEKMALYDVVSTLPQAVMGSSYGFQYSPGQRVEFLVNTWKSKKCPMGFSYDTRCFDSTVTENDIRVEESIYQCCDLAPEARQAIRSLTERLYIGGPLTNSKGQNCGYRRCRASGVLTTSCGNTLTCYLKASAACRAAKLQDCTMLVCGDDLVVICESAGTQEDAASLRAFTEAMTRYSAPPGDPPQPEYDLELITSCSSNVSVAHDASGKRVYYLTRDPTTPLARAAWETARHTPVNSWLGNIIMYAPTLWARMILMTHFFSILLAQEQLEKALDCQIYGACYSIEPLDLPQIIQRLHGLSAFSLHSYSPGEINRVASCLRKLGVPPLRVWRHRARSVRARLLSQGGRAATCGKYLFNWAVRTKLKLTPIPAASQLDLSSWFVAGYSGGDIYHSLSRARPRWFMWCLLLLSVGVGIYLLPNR

Row | SMILES | IC50 [1] [µM] | IC50 [2] [µM] | EC50 [3] [µM]
1 | O=c1c(C2=Nc3ccccc3S(=O)(=O)N2)c(O)c2ccccc2n1NCC1CCCC1 | 0.15 | 0.747 | –
2 | CCCCNn1c(=O)c(C2=Nc3ccccc3S(=O)(=O)N2)c(O)c2ccccc21 | 0.161 | 0.951 | 3.48
3 | O=c1c(C2=Nc3ccccc3S(=O)(=O)N2)c(O)c2ccccc2n1NCc1ccoc1 | 0.133 | 1.55 | –
4 | O=c1c(C2=Nc3ccccc3S(=O)(=O)N2)c(O)c2ccccc2n1NCc1cccs1 | 0.125 | 2.33 | –
5 | CCC(CC)Nn1c(=O)c(C2=NS(=O)(=O)c3ccccc3N2)c(O)c2ccccc21 | 0.12 | 2.46 | –
6 | O=c1c(C2=NS(=O)(=O)c3ccccc3N2)c(O)c2cccnc2n1Cc1ccccc1 | 0.083 | – | –
7 | CC(Nn1c(=O)c(C2=Nc3ccccc3S(=O)(=O)N2)c(O)c2ccccc21)c1ccccc1 (configuration not stated) | 1.49 | 16.5 | –
8 | Cc1cccc(CNn2c(=O)c(C3=NS(=O)(=O)c4ccccc4N3)c(O)c3ccccc32)c1 | 0.212 | 8.21 | –
9 | CCC(CC)n1c(=O)c(C2=NS(=O)(=O)c3ccccc3N2)c(O)c2cccnc21 | 13.2 | – | –
10 | O=c1c(C2=Nc3ccccc3S(=O)(=O)N2)c(O)c2ccccc2n1NCc1ccc(Br)cc1 | 4.69 | 10.4 | –
11 | O=c1c(C2=Nc3ccccc3S(=O)(=O)N2)c(O)c2ccccc2n1NCc1nccs1 | 0.674 | 35.8 | –
12 | CCC(CC)Cn1c(=O)c(C2=NS(=O)(=O)c3ccccc3N2)c(O)c2cccnc21 | 0.058 | – | –
13 | CC(C)CNn1c(=O)c(C2=NS(=O)(=O)c3ccccc3N2)c(O)c2ccccc21 | 0.101 | 0.941 | 1.35
14 | Cc1ccsc1CNn1c(=O)c(C2=NS(=O)(=O)c3ccccc3N2)c(O)c2ccccc21 | 1.19 | 15 | –
15 | O=c1c(C2=Nc3ccccc3S(=O)(=O)N2)c(O)c2ccccc2n1NCC1CCCCC1 | 0.15 | 2.53 | –
16 | CC(C)(C)CCNn1c(=O)c(C2=NS(=O)(=O)c3ccccc3N2)c(O)c2ccccc21 | 0.135 | 0.411 | –
17 | CCCC(Nn1c(=O)c(C2=NS(=O)(=O)c3ccccc3N2)c(O)c2ccccc21)C(C)C (configuration not stated) | 1.13 | 6.4 | –
18 | CCCC(CC)Nn1c(=O)c(C2=Nc3ccccc3S(=O)(=O)N2)c(O)c2ccccc21 (configuration not stated) | 0.386 | 1.89 | –
19 | O=c1c(C2=Nc3ccccc3S(=O)(=O)N2)c(O)c2ccccc2n1NCc1ccccc1 | 0.129 | 5.09 | 15.7
20 | CC(C)Nn1c(=O)c(C2=NS(=O)(=O)c3ccccc3N2)c(O)c2ccccc21 | 0.64 | 6.35 | –
21 | CC(C)CCn1c(=O)c(C2=NS(=O)(=O)c3ccccc3N2)c(O)c2cccnc21 | 0.069 | – | –

Row | SMILES | IC50 [1] [µM] | IC50 [2] [µM] | EC50 [3] [µM]
22 | Cc1ccccc1CNn1c(=O)c(C2=Nc3ccccc3S(=O)(=O)N2)c(O)c2ccccc21 | 0.481 | 6.12 | –
23 | O=c1c(C2=NS(=O)(=O)c3ccccc3N2)c(O)c2ccccc2n1NCC1CC1 | 0.145 | 0.285 | 1.05
24 | O=c1c(C2=Nc3ccccc3S(=O)(=O)N2)c(O)c2ccccc2n1NC1CCCCC1 | 0.06 | 0.356 | 1.27
25 | Cc1ccc(CNn2c(=O)c(C3=Nc4ccccc4S(=O)(=O)N3)c(O)c3ccccc32)cc1 | > 5 | > 5 | –
26 | O=c1c(C2=NS(=O)(=O)c3ccccc3N2)c(O)c2cccnc2n1C1CCCCC1 | 50 | – | –
27 | CC(C)COn1c(=O)c(C2=Nc3ccccc3S(=O)(=O)N2)c(O)c2cccnc21 | 20.5 | – | –
28 | O=c1c(C2=NS(=O)(=O)c3ccccc3N2)c(O)c2cccnc2n1OCc1ccccc1 | 58 | – | –
29 | O=c1c(C2=Nc3ccccc3S(=O)(=O)N2)c(O)c2ccccc2n1NCc1cccnc1 | 0.221 | > 5 | –
30 | O=c1c(C2=NS(=O)(=O)c3ccccc3N2)c(O)c2ccccc2n1NCc1ccco1 | 0.305 | 3.26 | –
31 | O=c1c(C2=Nc3ccccc3S(=O)(=O)N2)c(O)c2ccccc2n1NCC1CCC1 | 0.108 | 0.278 | 0.103
32 | CCCCCNn1c(=O)c(C2=NS(=O)(=O)c3ccccc3N2)c(O)c2ccccc21 | – | 0.928 | –
33 | O=c1c(C2=Nc3ccccc3S(=O)(=O)N2)c(O)c2ccccc2n1NCc1ccccc1Br | 0.469 | 6.72 | –
34 | O=c1c(C2=NS(=O)(=O)c3ccccc3N2)c(O)c2ccccc2n1NC1CCOCC1 | 0.439 | 4.63 | –
35 | CC(C)CCNn1c(=O)c(C2=Nc3ccccc3S(=O)(=O)N2)c(O)c2ccccc21 | 0.134 | 0.629 | –
36 | CCCC(CCC)Nn1c(=O)c(C2=Nc3ccccc3S(=O)(=O)N2)c(O)c2ccccc21 | 1.8 | 2.24 | –
37 | O=c1c(C2=NS(=O)(=O)c3ccccc3N2)c(O)c2ccccc2n1NCc1cccc(Br)c1 | 0.075 | 1.04 | –
38 | O=c1c(C2=NS(=O)(=O)c3ccccc3N2)c(O)c2cccnc2n1CC1CCCCC1 | 0.093 | – | –
39 | CC(c1ccccc1)n1c(=O)c(C2=NS(=O)(=O)c3ccccc3N2)c(O)c2cccnc21 (configuration not stated) | 4.63 | – | –
40 | O=c1c(C2=NS(=O)(=O)c3ccccc3N2)c(O)c2ccccc2n1NCc1ccc(Cl)s1 | 1.45 | 4.78 | –
41 | O=c1c(C2=NS(=O)(=O)c3ccccc3N2)c(O)c2cccnc2n1CCc1ccccc1 | 1.49 | – | –
